Several values for one entry are separate records, joined by “and”; a condition that tells them apart may be missing. Equal values may be shown once.
Legend:
Fibroblast = assay: Multiplex assay against human fibroblast; assay type: toxicity, cell-based; settings: number of replicates 2
How it was run: (§1)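 Four dyes were applied at seeding to live cells: Hoechst33342, BioTracker Green Microtubule Cytoskeleton Dye, MitoTracker Red and Annexin V Alexa Fluor 680. Imaging after compound addition used a CQ1 microscope at 37°C and 5% CO2. CellPathfinder machine-learning gating then sorted cells into Hoechst high-intensity objects or normal cells, normal cells into healthy, pyknosed or fragmented nuclei, and pyknosed cells into mitotic or apoptotic, with tubulin, mitochondrial-mass and membrane-permeability phenotypes given as per cents of healthy-nucleus cells.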

HEK-293T = assay: Multiplex assay against HEK293T; assay type: toxicity, cell-based; settings: human, number of replicates 2; how it was run: as §1
[1] = 12 h, 1 µM, compound concentration 1 uM
[2] = 12 h, 10 µM, compound concentration 10 uM
[3] = 24 h, 1 µM, compound concentration 1 uM
[4] = 24 h, 10 µM, compound concentration 10 uM
[5] = 48 h, 1 µM, compound concentration 1 uM
[6] = 48 h, 10 µM, compound concentration 10 uM

Question: Which results are given for CCC(=O)O[C@@H](OP(=O)(CCCCc1ccccc1)CC(=O)N1C[C@H](C2CCCCC2)C[C@H]1C(=O)[O-])C(C)C.[Na+] (stereo not given in full)?
Answer: Population Apoptotic (%) (Fibroblast; [1]): 42% and 43%; Population Fragmented Nuclei (%) (Fibroblast; [1]): 7% and 8%; Population Healthy Nuclei (%) (Fibroblast; [1]): 69% and 71%; Population Hoechst High Intensity Objects (%) (Fibroblast; [1]): 0%; Population Membrane Permeable-Phenotype (%) (Fibroblast; [1]): 9% and 2%; Population Mitochondria Different-Phenotype (%) (Fibroblast; [1]): 0% and 2%; Population Mitotic Cells (%) (Fibroblast; [1]): 57% and 56%; Population Normal (%) (Fibroblast; [1]): 99%; Population Pyknosed Nuclei (%) (Fibroblast; [1]): 22% and 19%; Population Tubulin-Different-Phenotype (%) (Fibroblast; [1]): 11% and 9%; Total Cell Count (Fibroblast; [1]): 189 and 198; Population Fragmented Nuclei (%) (Fibroblast; [2]): 6% and 13%; Population Healthy Nuclei (%) (Fibroblast; [2]): 76% and 70%; Population Hoechst High Intensity Objects (%) (Fibroblast; [2]): 0%; Population Membrane Permeable-Phenotype (%) (Fibroblast; [2]): 5% and 2%; Population Mitochondria Different-Phenotype (%) (Fibroblast; [2]): 0%; Population Mitotic Cells (%) (Fibroblast; [2]): 45% and 82%; Population Normal (%) (Fibroblast; [2]): 100%; Population Pyknosed Nuclei (%) (Fibroblast; [2]): 16% and 15%; Population Tubulin-Different-Phenotype (%) (Fibroblast; [2]): 10% and 5%; Total Cell Count (Fibroblast; [2]): 207 and 226; Population Apoptotic (%) (Fibroblast; [3]): 50% and 45%; Population Fragmented Nuclei (%) (Fibroblast; [3]): 6% and 14%; Population Healthy Nuclei (%) (Fibroblast; [3]): 73% and 64%; Population Hoechst High Intensity Objects (%) (Fibroblast; [3]): 0%; Population Membrane Permeable-Phenotype (%) (Fibroblast; [3]): 3% and 6%; Population Mitochondria Different-Phenotype (%) (Fibroblast; [3]): 0% and 2%; Population Mitotic Cells (%) (Fibroblast; [3]): 50% and 54%; Population Normal (%) (Fibroblast; [3]): 100%; Population Pyknosed Nuclei (%) (Fibroblast; [3]): 20%; Population Tubulin-Different-Phenotype (%) (Fibroblast; [3]): 9% and 10%; Total Cell Count (Fibroblast; [3]): 178 and 215; Population Apoptotic (%) (Fibroblast; [4]): 41% and 50%; Population Fragmented Nuclei (%) (Fibroblast; [4]): 8% and 14%; Population Healthy Nuclei (%) (Fibroblast; [4]): 76% and 74%; Population Hoechst High Intensity Objects (%) (Fibroblast; [4]): 0%; Population Membrane Permeable-Phenotype (%) (Fibroblast; [4]): 5% and 1%; Population Mitochondria Different-Phenotype (%) (Fibroblast; [4]): 0%; Population Mitotic Cells (%) (Fibroblast; [4]): 58% and 50%; Population Normal (%) (Fibroblast; [4]): 99% and 100%; Population Pyknosed Nuclei (%) (Fibroblast; [4]): 15% and 11%; Population Tubulin-Different-Phenotype (%) (Fibroblast; [4]): 11% and 3%; Total Cell Count (Fibroblast; [4]): 223 and 221; Population Apoptotic (%) (Fibroblast; [5]): 68% and 61%; Population Fragmented Nuclei (%) (Fibroblast; [5]): 11% and 15%; Population Healthy Nuclei (%) (Fibroblast; [5]): 67% and 68%; Population Hoechst High Intensity Objects (%) (Fibroblast; [5]): 0%; Population Membrane Permeable-Phenotype (%) (Fibroblast; [5]): 5% and 11%; Population Mitochondria Different-Phenotype (%) (Fibroblast; [5]): 0% and 1%; Population Mitotic Cells (%) (Fibroblast; [5]): 31% and 38%; Population Normal (%) (Fibroblast; [5]): 100%; Population Pyknosed Nuclei (%) (Fibroblast; [5]): 20% and 16%; Population Tubulin-Different-Phenotype (%) (Fibroblast; [5]): 8%; Total Cell Count (Fibroblast; [5]): 183 and 213; Population Apoptotic (%) (Fibroblast; [6]): 45% and 48%; Population Fragmented Nuclei (%) (Fibroblast; [6]): 9% and 16%; Population Healthy Nuclei (%) (Fibroblast; [6]): 75% and 72%; Population Hoechst High Intensity Objects (%) (Fibroblast; [6]): 0%; Population Membrane Permeable-Phenotype (%) (Fibroblast; [6]): 4% and 1%; Population Mitochondria Different-Phenotype (%) (Fibroblast; [6]): 0%; Population Mitotic Cells (%) (Fibroblast; [6]): 54% and 52%; Population Normal (%) (Fibroblast; [6]): 99% and 100%; Population Pyknosed Nuclei (%) (Fibroblast; [6]): 14% and 10%; Population Tubulin-Different-Phenotype (%) (Fibroblast; [6]): 6% and 1%; Total Cell Count (Fibroblast; [6]): 222 and 228; Population Apoptotic (%) (HEK-293T; [1]): 44% and 35%; Population Fragmented Nuclei (%) (HEK-293T; [1]): 2% and 1%; Population Healthy Nuclei (%) (HEK-293T; [1]): 86% and 85%; Population Hoechst High Intensity Objects (%) (HEK-293T; [1]): 5% and 6%; Population Membrane Permeable-Phenotype (%) (HEK-293T; [1]): 3%; Population Mitochondria Different-Phenotype (%) (HEK-293T; [1]): 17% and 15%; Population Mitotic Cells (%) (HEK-293T; [1]): 55% and 64%; Population Normal (%) (HEK-293T; [1]): 94% and 93%; Population Pyknosed Nuclei (%) (HEK-293T; [1]): 11% and 12%; Population Tubulin-Different-Phenotype (%) (HEK-293T; [1]): 46% and 44%; Total Cell Count (HEK-293T; [1]): 721 and 624; Population Apoptotic (%) (HEK-293T; [2]): 28% and 35%; Population Fragmented Nuclei (%) (HEK-293T; [2]): 2% and 3%; Population Healthy Nuclei (%) (HEK-293T; [2]): 84% and 86%; Population Hoechst High Intensity Objects (%) (HEK-293T; [2]): 5% and 6%; Population Membrane Permeable-Phenotype (%) (HEK-293T; [2]): 1% and 3%; Population Mitochondria Different-Phenotype (%) (HEK-293T; [2]): 13%; Population Mitotic Cells (%) (HEK-293T; [2]): 71% and 64%; Population Normal (%) (HEK-293T; [2]): 94% and 93%; Population Pyknosed Nuclei (%) (HEK-293T; [2]): 12% and 10%; Population Tubulin-Different-Phenotype (%) (HEK-293T; [2]): 51% and 50%; Total Cell Count (HEK-293T; [2]): 743 and 727; Population Apoptotic (%) (HEK-293T; [3]): 40% and 41%; Population Fragmented Nuclei (%) (HEK-293T; [3]): 5% and 3%; Population Healthy Nuclei (%) (HEK-293T; [3]): 86% and 88%

— ChEMBL document CHEMBL5303300, “EUbOPEN Chemogenomics Library - Multiplex” (2023)
